Experimental data published in ChEMBL document CHEMBL4673177, “Structure-activity relationships of sulfonamides derived from carvacrol and their potential for the treatment of Alzheimer''s disease” (RSC Med Chem, 2020).
Activity calls are given as the source filed them. The calls are words filed in the database; no cut-off is given here.

Assays:
[1] = tested on: Mus musculus; assay: Anxiolytic-like activity in STZ-induced mouse model of Alzheimer's disease assessed as open arm time permanency at 30 mg/kg, ip treated from 3 to 12 days starting from 3 days post initial STZ stimulation and measured on day 14 by elevated plus maze test (reference value: 37.6%); type: functional; settings: time 3-12 day
[2] = biological target: Acetylcholinesterase (Homo sapiens, UniProt P22303); assay: Inhibition of AChE (unknown origin) using acetylthiocholine iodide as substrate preincubated for 15 mins followed by substrate addition and measured after 30 mins by Ellman's method
[3] = tested on: Mus musculus; assay: Anxiolytic-like activity in STZ-induced mouse model of Alzheimer's disease assessed as open arm frequency at 30 mg/kg, ip treated from 3 to 12 days starting from 3 days post initial STZ stimulation and measured on day 14 by elevated plus maze test (reference value: 51.17%); type: functional; settings: time 3-12 day
[4] = Effect on behavioral activity in STZ-induced mouse model of Alzheimer's disease assessed as rearing at 30 mg/kg, ip treated from 3 to 12 days by open field test (reference value: 53.60 +/- 1.62); type: ADME, organism-based; settings: in vivo, time 3-12 day
[5] = Effect on locomotory activity in STZ-induced mouse model of Alzheimer's disease assessed as number of crossing 30 mg/kg, ip treated from 3 to 12 days by open field test (reference value: 114.00 +/- 3.12); type: organism-based; settings: in vivo, time 3-12 day
[6] = tested on: Mus musculus; assay: Antialzheimer activity in streptozotocin-induced mouse model of memory impairment assessed as median time of avoidance latency descent at 30 mg/kg, ip treated from 3 to 12 days starting from 3 days post initial STZ stimulation and measured on day 16 by avoidance test (reference value: 14 sec); type: functional; settings: time 3-12 day
In short: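 3-month-old female mice (25.0–30.0 g), STZ given i.c.v. as 3 μL of 2.5 mg mL-1 solution, repeated after 48 h. Vehicle or compound dosed i.p. until day 12. Training: shock 0.4 mA for 2 s on stepping down from the platform. Next-day test session without shock; descent latency timed. Reported as median with interquartile interval. N = 8–10 per group.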

[7] = tested on: Mus musculus; assay: Antioxidant activity in STZ-induced mouse model of Alzheimer's disease assessed as reduction in TBARS level in brain at 30 mg/kg, ip treated from 3 to 12 days starting from 3 days post initial STZ stimulation and measured on day 17 by spectrophotometric method; type: functional, organism-based; settings: time 3-12 day
In short: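 After the final behavioural test, brain homogenate (phosphate buffer pH 7.4, 3000g for 15 min) used for TBARS. The mixture was vortexed and centrifuged at 4000g for 10 min. The organic layer was read at 532 nm.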

[8] = tested on: Mus musculus; assay: Antioxidant activity in STZ-induced mouse model of Alzheimer's disease assessed as increase in GSH level in brain at 30 mg/kg, ip treated from 3 to 12 days starting from 3 days post initial STZ stimulation and measured on day 17 by spectrophotometric method; type: functional, organism-based; settings: time 3-12 day
In short: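 Brains collected one day after the last behavioural test, homogenized in phosphate buffer pH 7.4 and spun at 3000g for 15 min. Whole-brain GSH in the supernatant measured by a modified Beutler method, absorbance at 412 nm. Quantified against a GSH standard curve (5–50 μg); expressed as nmol GSH/mg protein.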

[9] = tested on: Mus musculus; assay: Antialzheimer activity in streptozotocin-induced mouse model of memory impairment assessed as median time of avoidance latency descent at 0.5 mg/kg, ip treated from 3 to 12 days starting from 3 days post initial STZ stimulation and measured on day 16 by avoidance test (reference value: 14 sec); type: functional; settings: time 3-12 day
[10] = Effect on locomotory activity in STZ-induced mouse model of Alzheimer's disease assessed as number of crossing 0.5 mg/kg, ip treated from 3 to 12 days by open field test (reference value: 114.00 +/- 3.12); type: organism-based; settings: in vivo, time 3-12 day
[11] = tested on: Mus musculus; assay: Anxiolytic-like activity in STZ-induced mouse model of Alzheimer's disease assessed as open arm time permanency at 0.5 mg/kg, ip treated from 3 to 12 days starting from 3 days post initial STZ stimulation and measured on day 14 by elevated plus maze test (reference value: 37.6%); type: functional; settings: time 3-12 day
In short: (§1)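 Female mice given STZ i.c.v. twice (48 h apart) were treated i.p. until day 12. Each mouse was placed in the centre of the elevated plus maze facing a closed arm and observed for 5 min. N about 8–10 per group.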

[12] = Effect on behavioral activity in STZ-induced mouse model of Alzheimer's disease assessed as rearing at 0.5 mg/kg, ip treated from 3 to 12 days by open field test (reference value: 53.60 +/- 1.62); type: organism-based; settings: in vivo, time 3-12 day
[13] = tested on: Mus musculus; assay: Anxiolytic-like activity in STZ-induced mouse model of Alzheimer's disease assessed as open arm frequency at 0.5 mg/kg, ip treated from 3 to 12 days starting from 3 days post initial STZ stimulation and measured on day 14 by elevated plus maze test (reference value: 51.17%); type: functional; settings: time 3-12 day; in short: as §1

Acetylcholinesterase, sequence (P22303 whole entry): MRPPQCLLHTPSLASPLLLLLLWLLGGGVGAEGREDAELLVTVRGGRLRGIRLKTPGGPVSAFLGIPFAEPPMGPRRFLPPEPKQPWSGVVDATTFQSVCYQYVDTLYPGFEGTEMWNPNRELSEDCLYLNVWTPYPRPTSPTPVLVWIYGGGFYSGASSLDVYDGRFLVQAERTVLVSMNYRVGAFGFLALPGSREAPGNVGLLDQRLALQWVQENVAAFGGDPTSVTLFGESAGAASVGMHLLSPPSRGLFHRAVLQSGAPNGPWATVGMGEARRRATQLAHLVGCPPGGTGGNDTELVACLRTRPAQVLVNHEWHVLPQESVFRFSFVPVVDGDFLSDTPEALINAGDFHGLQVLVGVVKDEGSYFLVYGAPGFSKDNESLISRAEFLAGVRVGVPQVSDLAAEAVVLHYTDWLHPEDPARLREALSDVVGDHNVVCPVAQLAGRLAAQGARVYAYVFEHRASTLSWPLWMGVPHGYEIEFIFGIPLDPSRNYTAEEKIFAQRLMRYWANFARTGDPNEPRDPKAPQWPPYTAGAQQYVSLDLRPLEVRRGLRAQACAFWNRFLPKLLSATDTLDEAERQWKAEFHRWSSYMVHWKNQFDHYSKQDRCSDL

SMILES: Cc1cc(S(=O)(=O)NCc2ccccn2)c(C(C)C)cc1O
- Activity [1]: 76%
- IC50 [2]: 6.99 µM
- Activity [3]: 69.44%
- Activity [4]: 46.17
- Activity [5]: 102.45
- Time [6]: 72 s

SMILES: Cc1cc(S(=O)(=O)Nc2ccccc2O)c(C(C)C)cc1O
- Activity [1]: 42%
- IC50 [2]: 8.74 µM
- Activity [3]: 41.9%
- Activity [7]: Active
- Activity [4]: 44.56
- Activity [5]: 107
- Time [6]: 107 s
- Activity [8]: Active

SMILES: Cc1cc(S(=O)(=O)Nc2cnccn2)c(C(C)C)cc1O
- Activity [1]: 19.3%
- IC50 [2]: 7.34 µM
- Activity [3]: 47.7%
- Activity [7]: Active
- Activity [4]: 50.17
- Activity [5]: 108.34
- Time [6]: 80 s
- Activity [8]: Active

SMILES: Cc1ccc(C(C)C)cc1O [CARVACROL]
- IC50 [2]: 284 µM

SMILES: Cc1cc(S(=O)(=O)NN)c(C(C)C)cc1O
- Activity [1]: 17.1%
- IC50 [2]: 9.24 µM
- Activity [3]: 43.31%
- Activity [7]: Active
- Activity [4]: 44.18
- Activity [5]: 98.45
- Time [6]: 130 s
- Activity [8]: Active

SMILES: Cc1cc(S(=O)(=O)N2CCOCC2)c(C(C)C)cc1O
- Activity [1]: 14.3%
- IC50 [2]: 5.64 µM
- Activity [3]: 25.11%
- Activity [7]: Active
- Activity [4]: 43.8
- Activity [5]: 116.3
- Time [6]: 116.5 s
- Activity [8]: Active

SMILES: COc1ccc2c3c1O[C@H]1C[C@@H](O)C=C[C@@]31CCN(C)C2 [GALANTAMINE]
- Time [9]: 122.5 s
- Activity [10]: 122.5
- Activity [11]: 6.6%
- Activity [12]: 54.23
- Activity [13]: 22.3%
